{
  "source": "paper PMC6469250",
  "about": "(Annals of Clinical and Translational Neurology, 2019)",
  "key": {"[1]": {"conditions": "cited from earlier work"}, "primary microglia": {"test_system": "primary microglia", "assay": "AβO-induced proinflammatory activation of cultured primary microglia", "format": "cell-based, mouse", "procedure,_shortened": "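Primary microglia came from mixed glia cultures and were exposed to AβO (100 nmol/L) for 24 h with test compound or vehicle. For qPCR, RNA was kit-extracted and analysed by the 2‑ΔΔCt method with Actb as reference. For p38MAPK, cells were lysed in Triton/SDS buffer with protease and phosphatase inhibitors, then immunoblotted with anti-phospho-p38MAPK and anti-p38MAPK (1:1000).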"}, "KCa3.1 [2]": {"molecular_target": "KCa3.1 (Mus musculus, UniProt O89109)", "sequence (O89109 whole entry)": "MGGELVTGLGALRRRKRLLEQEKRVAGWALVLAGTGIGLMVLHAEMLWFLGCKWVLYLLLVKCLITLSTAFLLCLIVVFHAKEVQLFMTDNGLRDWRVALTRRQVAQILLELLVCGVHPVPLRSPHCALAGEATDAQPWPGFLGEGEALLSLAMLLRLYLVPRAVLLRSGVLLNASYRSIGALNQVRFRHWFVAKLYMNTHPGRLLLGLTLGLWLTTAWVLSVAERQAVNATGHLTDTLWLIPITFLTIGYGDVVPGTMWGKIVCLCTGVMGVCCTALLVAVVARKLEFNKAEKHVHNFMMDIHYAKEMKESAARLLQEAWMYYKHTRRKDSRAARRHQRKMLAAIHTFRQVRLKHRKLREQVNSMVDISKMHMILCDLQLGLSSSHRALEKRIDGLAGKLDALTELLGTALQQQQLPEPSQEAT", "assay": "Whole-cell patch-clamp on AβO-activated cultured primary microglia", "format": "cell-based", "conditions": "AβO 100 nmol/L 24 h, senicapoc 1 μmol/L (Fig. 7A)", "procedure,_shortened": "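Whole-cell patch-clamp was done on cultured primary microglia after 24 h AβO (100 nmol/L) with test compound or vehicle. An aspartate-based internal solution was used. KCa3.1 conductance was taken from the slope of the TRAM-34-sensitive KCa current between −80 and −75 mV.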"}, "5xFAD mice [3]": {"test_system": "5xFAD mice", "assay": "hLTP in hippocampal slices from treated 5xFAD mice", "format": "in vivo", "conditions": "senicapoc diet for three months; to the level of Wt mice (Fig. 8F and G)", "procedure,_shortened": "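5xFAD and Wt littermates aged six months were fed test compound-medicated (2400 ppm) or control diet for three months. Hippocampal slices then received high-frequency stimulation. The read-out was mean percent change in fEPSP slope from baseline, averaged 50–60 min after HFS, from 8–12 slices of 5–6 mice per group. Data are mean ± SE; two-way ANOVA with Bonferroni.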"}, "[4]": {"conditions": "humans; cited from earlier work"}, "[5]": {"conditions": "cited from earlier work", "remark": "listed apart in the source"}, "5xFAD mice [6]": {"test_system": "5xFAD mice", "format": "in vivo", "procedure,_shortened": "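Six-month-old 5xFAD and Wt littermates got 2400 ppm test compound or control diet for three months (n = 9/group). Frozen 20 μm sections were stained overnight at 4°C with anti-Iba-1, CD68 or CD11b (1:200), Alexa secondaries (1:700) and FSB (400 nmol/L) for plaques. KCa3.1 was detected with APC064 or P4997 (1:3000); microglial co-localisation used three images per mouse. Imaging and analysis were blinded.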"}, "5xFAD mice [7]": {"test_system": "5xFAD mice", "assay": "Memory tasks: novel object recognition and step-through passive avoidance", "format": "in vivo", "conditions": "5xFAD mice at 9 months of age; no significant memory deficits in 5xFAD/control diet mice"}, "[8]": {"assay": "Pharmacokinetics in mice: total plasma and brain concentrations by LC-MS", "format": "in vivo", "conditions": "male, C57BL/6J, mouse"}, "5xFAD mice [9]": {"test_system": "5xFAD mice", "assay": "qPCR of acutely isolated microglia after three months of senicapoc diet", "format": "in vivo", "procedure,_shortened": "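Six-month-old 5xFAD and Wt littermates were fed 2400 ppm test compound or control diet ad lib for three months (n = 9/group). Microglia were acutely isolated with anti-CD11b magnetic beads. RNA was extracted, reverse-transcribed and pre-amplified. Pro-inflammatory and M2-like transcripts (Arg1, CD206, […], IGF-1) were quantified by 2‑ΔΔCt against Actb. Groups were compared by two-way ANOVA with Bonferroni.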"}, "[10]": {"assay": "Pharmacokinetics in rats: total plasma and brain concentrations by LC-MS", "format": "in vivo", "conditions": "oral gavage 50 mg/kg, rats (Fig. 6D)"}, "KCa3.1 [11]": {"test_system": "KCa3.1", "conditions": "read-out: IC50 for KCa3.1 inhibition; cited from earlier work"}, "hLTP": {"test_system": "hLTP", "conditions": "cited from earlier work"}},
  "note": "Where two headings read alike, the source gives them in different places.",
  "data": [
    {"smiles": "NC(=O)C(c1ccccc1)(c1ccc(F)cc1)c1ccc(F)cc1", "note": "[senicapoc]", "values": [
      {"measurement": "hemolysis and hemoglobin levels", "setting": "[1]; Phase-2 clinical trial", "result": "reduced hemolysis and increased hemoglobin levels"},
      {"measurement": "primary clinical end-point: reduction in the rate of vaso-occlusive pain crisis", "setting": "[1]; Phase-3", "result": "failed to achieve its primary clinical end‐point"},
      {"measurement": "safety and tolerability in humans", "setting": "[1]; Phase-3 clinical trial for sickle cell anemia", "result": "safe and well‐tolerated"},
      {"measurement": "AβO-induced microglial proliferation", "setting": "primary microglia; AβO 100 nmol/L 24 h, senicapoc 1 μmol/L if not otherwise indicated (Fig. 7B)", "result": "block"},
      {"measurement": "AβO-induced production of NO", "setting": "primary microglia; AβO 100 nmol/L 24 h, senicapoc 1 μmol/L if not otherwise indicated (Fig. 7E)", "result": "block"},
      {"measurement": "AβO-induced expression of microglial activation mediators IL-1β, IL-6 and iNOS", "setting": "primary microglia; AβO 100 nmol/L 24 h, senicapoc 1 μmol/L, qPCR (Fig. 7C)", "result": "block"},
      {"measurement": "AβO-induced activation of p38MAPK", "setting": "primary microglia; AβO 100 nmol/L, senicapoc 1 μmol/L, Western blotting (Fig. 7D)", "result": "block"},
      {"measurement": "AβO-induced microglial KCa3.1 currents", "setting": "KCa3.1 [2]", "result": "block"},
      {"measurement": "reduced induction of hLTP in 5xFAD mice", "setting": "5xFAD mice [3]", "result": "rectified"},
      {"measurement": "half-life", "setting": "[4]", "result": "~ 7 day"},
      {"measurement": "protein binding", "setting": "[5]", "result": 95, "unit": "%"},
      {"measurement": "number of microglia expressing KCa3.1", "setting": "5xFAD mice [6]; medicated diet for three months (Fig. 8B)", "result": "significantly reduced"},
      {"measurement": "reduction of CD11b immunoreactivity", "setting": "5xFAD mice [6]; medicated diet for three months, P < 0.001 (Fig. 8A)", "result": 45, "unit": "%"},
      {"measurement": "cognitive benefit", "setting": "5xFAD mice [7]", "result": "could not be demonstrated"},
      {"measurement": "concentration at 1 h", "setting": "[8]; brain, ip, 50 mg/kg", "result": "43 ± 8", "unit": "µM"},
      {"measurement": "half-life", "setting": "[8]; plasma", "result": "~1", "unit": "h"},
      {"measurement": "expressions of proinflammatory modulators IL-1β, TNF-α, IL-6, and iNOS (qPCR)", "setting": "5xFAD mice [9]; medicated diet for three months (Fig. 8C)", "result": "significantly reduced"},
      {"measurement": "markers typical of an M2-like phenotype (qPCR)", "setting": "5xFAD mice [9]; medicated diet for three months (Fig. S5)", "result": "no changes"},
      {"measurement": "oral availability", "setting": "[10]", "result": "roughly 60%"},
      {"measurement": "IC50", "setting": "KCa3.1 [11]", "result": 0.011, "unit": "µM"}
    ]},
    {"smiles": "CN(C)c1ccc(O)c2c1C[C@H]1C[C@H]3[C@H](N(C)C)C(O)=C(C(N)=O)C(=O)[C@@]3(O)C(O)=C1C2=O", "note": "[minocycline]", "values": [
      {"measurement": "hLTP disruption by Aβ", "setting": "hLTP", "result": "prevent the hLTP disruption"}
    ]}
  ]
}
